Consider one compound from ChEMBL document CHEMBL5653631, “A Potent and Selective ULK1 Inhibitor Suppresses Autophagy and Sensitizes Cancer Cells to Nutrient Stress” (iScience, 2018).

Activity calls are given as the source filed them. The calls are words filed in the database; no cut-off is given here.

For test [1], the system named is U2OS. In words: Inhibition of autophagy in human U2OS cells assessed as ATG12-positive puncta formation at 100 nM incubated for 2.5 hrs by Fluorescent microscopy based analysis. It is filed as functional, cell-based. In short, it runs like this: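 U2OS cells treated 2.5 hr with vehicle or 100 nM AZD8055, with or without 5 μM inhibitor; fixed and immunostained for endogenous ATG12; ATG12-positive puncta (phagophores) assessed by fluorescence microscopy.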

Test [2] relates to U2OS. In words: Inhibition of autophagy in human U2OS cells expressing […] assessed as DFCP1-positive puncta formation by measuring fold change at 100 nM incubated for 2.5 hrs by Fluorescent microscopy based analysis. It is filed as functional. In short, it runs like this:
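U2OS cells stably expressing EGFP-DFCP1 (omegasome marker) were treated 2.5 hr with vehicle or 100 nM AZD8055 (mTOR inhibitor used to induce autophagy), with or without 5 μM inhibitor, and imaged live by fluorescence microscopy. DFCP1-positive objects per cell were counted in 20–25 cells per condition and reported as mean ± SEM, with two-tailed unpaired t test.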

The test system of test [3] is U2OS. The experiment in a line: Inhibition of autophagy in human U2OS cells assessed as BafA1-induced LC3B-II accumulation by measuring fold change at 100 nM […] by immunoblotting analysis. It counts as functional. The conditions noted are these: time 4 hrs. On the technique in general: A western blot detects proteins with antibodies after separation by electrophoresis.

The subject of test [4] is U2OS. In words: Inhibition of autophagy in human U2OS cells expressing […] at 100 nM incubated for 2.5 hrs by Fluorescent microscopy based analysis. It counts as functional, cell-based. In short, it runs like this: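 U2OS cells stably expressing EGFP-DFCP1 treated 2.5 hr with vehicle or 100 nM AZD8055, with or without 5 μM inhibitor; imaged live by fluorescence microscopy; DFCP1-positive objects per cell counted in 20–25 cells per condition; mean ± SEM, two-tailed unpaired t test.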

`COc1ccc(-c2ccc3c(N4CCOC[C@@H]4C)nc(N4CCOC[C@@H]4C)nc3n2)cc1CO` [AZD-8055]: the inhibition entry in the test on U2OS [1] and in the test with U2OS [4] was “Active” in each case. For the same compound, the “fold change (FC)” value in the test on U2OS [2] turned out to be 3; with U2OS [3], 2.
